Measured values as given in ChEMBL document CHEMBL3352379, “Potent heterocyclic ligands for human complement c3a receptor” (J Med Chem, 2014).
The source made the active and inactive calls. The calls are words filed in the database; no cut-off is given here.

How the values were obtained:
[1] = target: T1, C3a anaphylatoxin chemotactic receptor (Homo sapiens, UniProt Q16581); test: Displacement of [125I]-C3a from C3AR in HMDMs by scintillation counting method
T1 sequence (Q16581 whole entry): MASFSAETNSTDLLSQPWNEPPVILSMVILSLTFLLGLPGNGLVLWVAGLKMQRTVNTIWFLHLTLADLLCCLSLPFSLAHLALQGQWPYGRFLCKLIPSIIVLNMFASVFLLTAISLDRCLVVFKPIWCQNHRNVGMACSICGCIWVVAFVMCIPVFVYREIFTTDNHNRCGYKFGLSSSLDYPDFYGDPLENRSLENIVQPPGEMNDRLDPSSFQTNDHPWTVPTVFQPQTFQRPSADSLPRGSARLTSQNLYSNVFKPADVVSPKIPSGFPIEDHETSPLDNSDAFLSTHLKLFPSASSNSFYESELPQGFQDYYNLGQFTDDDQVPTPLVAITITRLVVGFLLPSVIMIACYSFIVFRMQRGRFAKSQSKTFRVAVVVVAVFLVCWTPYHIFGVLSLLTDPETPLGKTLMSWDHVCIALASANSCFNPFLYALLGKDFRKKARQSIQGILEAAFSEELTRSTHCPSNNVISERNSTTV

[2] = target: T1, C3a anaphylatoxin chemotactic receptor; test: Antagonist activity against C3AR in HMDMs assessed as inhibition of C3a-induced intracellular calcium release by Fluo-3 AM dye based FLIPR assay
[3] = target: T2, C3a anaphylatoxin chemotactic receptor (Homo sapiens) (UniProt Q16581); test: Agonist activity against C3AR in HMDMs assessed as increase in intracellular calcium release up to 100 uM by Fluo-3 AM dye based FLIPR assay; format: functional, cell-based
T2 sequence (whole entry): T1 sequence (Q16581 whole entry)
How it was run: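 Overnight-plated HMDMs (5 × 10^4/well) loaded with 4 μM Fluo-3 AM for 1 h at 37 °C, washed into HBSS with 2.5 mM probenecid, 20 mM HEPES, pH 7.4; compound range added and Ca2+ fluorescence read ≥60 s (495/520 nm) by FLIPR.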

[4] = target: T1, C3a anaphylatoxin chemotactic receptor; test: Agonist activity against C3AR in HMDMs assessed as increase in intracellular calcium release by Fluo-3 AM dye based FLIPR assay relative to 1 uM C3a
[5] = target: T3, C5a anaphylatoxin chemotactic receptor 1 (Homo sapiens) (UniProt P21730); test: Displacement of [125I]-C5a from C5AR in HMDMs 20 uM by scintillation counting method
T3 sequence (whole entry): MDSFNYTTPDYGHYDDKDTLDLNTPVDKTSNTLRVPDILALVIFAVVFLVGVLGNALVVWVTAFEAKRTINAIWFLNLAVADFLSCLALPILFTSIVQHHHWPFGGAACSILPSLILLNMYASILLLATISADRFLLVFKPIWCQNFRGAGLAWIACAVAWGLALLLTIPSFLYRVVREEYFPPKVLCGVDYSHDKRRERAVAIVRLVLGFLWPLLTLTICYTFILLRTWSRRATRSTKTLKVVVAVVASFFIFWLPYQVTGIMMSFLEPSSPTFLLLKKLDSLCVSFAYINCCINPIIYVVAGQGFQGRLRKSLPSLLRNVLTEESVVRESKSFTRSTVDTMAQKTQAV

[6] = target: T2, C3a anaphylatoxin chemotactic receptor (Homo sapiens); test: Agonist activity against C3AR in HMDMs assessed as increase in TNFalpha mRNA expression at 300 nM incubated for 30 mins by qRT-PCR method
How it was run: (§1)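 HMDMs (CSF-differentiated CD14+ blood monocytes, day 7) seeded at 1 × 10^6 mL−1 and adhered overnight, then stimulated 30 min at 0.3 μM. RNA extracted; qRT-PCR normalized to 18S rRNA; fold change relative to untreated control; mean ± SEM of three independent experiments.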

[7] = target: T2, C3a anaphylatoxin chemotactic receptor (Homo sapiens); test: Agonist activity against C3AR in C3a desensitized HMDMs assessed as increase in intracellular calcium release at 10 uM added 5 mins post C3a-induced desensitization by Fluo-3 AM dye based FLIPR; format: functional, cell-based
How it was run: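 HMDMs desensitized with 300 nM C3a at t0, then given test agonist at 10 μM; calcium signal monitored on FLIPR after Fluo-3 AM loading (4 μM, 1 h, 37 °C) in HBSS with 2.5 mM probenecid, 20 mM HEPES, pH 7.4; excitation 495, emission 520 nm.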

[8] = target: T2, C3a anaphylatoxin chemotactic receptor (Homo sapiens); test: Agonist activity against C3AR in HMDMs assessed as increase in CCL3 mRNA expression at 300 nM incubated for 30 mins by qRT-PCR method; how it was run: as §1
[9] = target: T2, C3a anaphylatoxin chemotactic receptor (Homo sapiens); test: Agonist activity against C3AR in HMDMs assessed as increase in IL-1beta mRNA expression at 300 nM incubated for 30 mins in presence of 30 mins pre-treatment with 10 uM (2-(2,2-Diphenylethoxy)acetyl)-L-arginine by qRT-PCR method
How it was run: (§2)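 HMDMs seeded at 1 × 10^6 mL−1, adhered overnight, pretreated with C3aR antagonist (10 μM, 30 min), then stimulated 30 min at 0.3 μM. RNA extracted; qRT-PCR normalized to 18S rRNA; fold change relative to untreated control; mean ± SEM, three independent experiments.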

[10] = target: T2, C3a anaphylatoxin chemotactic receptor (Homo sapiens); test: Agonist activity against C3AR in HMDMs assessed as increase in TNFalpha mRNA expression at 300 nM incubated for 30 mins in presence of 30 mins pre-treatment with 10 uM (2-(2,2-Diphenylethoxy)acetyl)-L-arginine by qRT-PCR method; how it was run: as §2
[11] = target: T2, C3a anaphylatoxin chemotactic receptor (Homo sapiens); test: Agonist activity against C3AR in HMDMs assessed as increase in IL-1beta mRNA expression at 300 nM incubated for 30 mins by qRT-PCR method; how it was run: as §1
[12] = target: T2, C3a anaphylatoxin chemotactic receptor (Homo sapiens); test: Agonist activity against C3AR in HMDMs assessed as increase in CCL3 mRNA expression at 300 nM incubated for 30 mins in presence of 30 mins pre-treatment with 10 uM (2-(2,2-Diphenylethoxy)acetyl)-L-arginine by qRT-PCR method; how it was run: as §2
[13] = target: T2, C3a anaphylatoxin chemotactic receptor (Homo sapiens)
[14] = target: T2, C3a anaphylatoxin chemotactic receptor (Homo sapiens); remark: listed apart in the source

Structure (SMILES)	IC50 [1] [nM]	IC50 [2] [nM]	further results
Cc1nc(C(c2ccccc2)c2ccccc2)oc1C(=O)N[C@@H](CCCNC(=N)N)C(=O)O	100	3980	
N=C(N)NCCC[C@H](NC(=O)CNCC(c1ccccc1)c1ccccc1)C(=O)O	150		Activity [3]: inactive
N=C(N)NCCC[C@H](NC(=O)c1coc(C(c2ccccc2)c2ccccc2)n1)C(=O)O	19		
N=C(N)NCCC[C@H](NC(=O)CCCC(c1ccccc1)c1ccccc1)C(=O)O	96		Activity [3]: inactive
N=C(N)NCCC[C@H](NC(=O)c1nnc(C(c2ccccc2)c2ccccc2)o1)C(=O)O	967	19000	
N=C(N)NCCC[C@H](NC(=O)CSCC(c1ccccc1)c1ccccc1)C(=O)O	8		Activity [3]: inactive
Cc1c(C(=O)N[C@@H](CCCNC(=N)N)C(=O)O)nc(C(c2ccccc2)c2ccccc2)n1C	31		EC50 [4]: 40 nM
N=C(N)NCCC[C@H](NC(=O)COCC(c1ccccc1)c1ccccc1)C(=O)O	10	1260	Activity [3]: inactive
N=C(N)NCCC[C@H](NC(=O)c1oc(C(c2ccccc2)c2ccccc2)nc1-c1ccccc1)C(=O)O	110	2000	
N=C(N)NCCC[C@H](NC(=O)c1noc(C(c2ccccc2)c2ccccc2)n1)C(=O)O	54	1000	
Cc1[nH]c(C(c2ccccc2)c2ccccc2)nc1C(=O)N[C@@H](CCCNC(=N)N)C(=O)O	10		inhibition [5]: inactive; Activity [6]: Active; Activity [7]: inactive; Activity [8]: Active; Activity [9]: inactive; EC50 [4]: 25.1 nM; Activity [10]: inactive; Activity [11]: Active; Activity [12]: inactive
Cc1nc(C(c2ccccc2)c2ccccc2)n(C)c1C(=O)N[C@@H](CCCNC(=N)N)C(=O)O	1140		pEC50 [13]: inactive; pIC50 [14]: inactive
N=C(N)NCCC[C@H](NC(=O)c1nc(C(c2ccccc2)c2ccccc2)no1)C(=O)O	12	1000	
Cc1oc(C(c2ccccc2)c2ccccc2)nc1C(=O)N[C@@H](CCCNC(=N)N)C(=O)O	11		pEC50 [13]: Active
N=C(N)NCCC[C@H](NC(=O)c1nc(C(c2ccccc2)c2ccccc2)[nH]c1-c1ccccc1)C(=O)O	87		EC50 [4]: > 31600 nM
